One data set has as its target Cathepsin S (Homo sapiens, UniProt P25774). As to the kind of experiment: Inhibition of recombinant human cathepsin S.
The next data set addresses T1, Cathepsin K (Homo sapiens, UniProt P43235).
T1 sequence (P43235 whole entry): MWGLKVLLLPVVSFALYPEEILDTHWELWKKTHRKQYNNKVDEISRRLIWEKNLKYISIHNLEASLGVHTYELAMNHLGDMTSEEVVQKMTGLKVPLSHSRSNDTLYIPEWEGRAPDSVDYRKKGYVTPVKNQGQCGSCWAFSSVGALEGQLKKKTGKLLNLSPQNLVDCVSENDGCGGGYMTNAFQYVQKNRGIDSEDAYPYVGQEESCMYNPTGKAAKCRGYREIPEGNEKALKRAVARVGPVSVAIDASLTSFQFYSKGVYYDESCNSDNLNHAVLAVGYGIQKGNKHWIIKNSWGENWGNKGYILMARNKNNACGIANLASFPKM
Kind of data set: Inhibition of recombinant human cathepsin K.

In the next data set the target is Procathepsin L (Homo sapiens, UniProt P07711). As to the kind of experiment: Inhibition of recombinant human cathepsin L.
A short description of data set [1]: Clearance in rat. The class given is ADME, organism-based. Particulars: in vivo. The method in brief: (§1)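 Cassette dosing of six compounds to conscious, fed, permanently cannulated rats. IV bolus of 1 mg kg^-1 in N-methyl-2-pyrrolidone/PEG200 (30:70, v/v). Oral dose of 3 mg kg^-1, dissolved or suspended with sonication in 1% tartaric acid plus 1% carboxymethyl cellulose in water. Same animals received both routes, with a 48 h washout between them. Femoral arterial blood sampled over 24 h. Plasma extracted by acetonitrile precipitation and parent drug quantified by HPLC/MS.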

In the next data set the test system is Rattus norvegicus. Kind of data set: Cmax in rat at 3 mg/kg, po normalized to 1 mg/kg. Type of data set: ADME, organism-based. Set-up: dose 3 mg/kg, route oral. Conditions: in vivo. Summed up:
as §1

Data set [2] can be described thus: Volume of distribution in rat. Type of data set: ADME, organism-based. Conditions: in vivo, read-out: Vss. Summed up:
as §1

Data set [3] in a line: Terminal half life in rat. Conditions: in vivo. The class given is ADME, organism-based. The method in brief: as §1
The nature of data set [4]: Oral bioavailability in rat. The class given is ADME, organism-based. Conditions: in vivo. Summed up: as §1

A value given as a limit tells only on which side of the number the result lay.

Sequence of Procathepsin L (P07711 whole entry): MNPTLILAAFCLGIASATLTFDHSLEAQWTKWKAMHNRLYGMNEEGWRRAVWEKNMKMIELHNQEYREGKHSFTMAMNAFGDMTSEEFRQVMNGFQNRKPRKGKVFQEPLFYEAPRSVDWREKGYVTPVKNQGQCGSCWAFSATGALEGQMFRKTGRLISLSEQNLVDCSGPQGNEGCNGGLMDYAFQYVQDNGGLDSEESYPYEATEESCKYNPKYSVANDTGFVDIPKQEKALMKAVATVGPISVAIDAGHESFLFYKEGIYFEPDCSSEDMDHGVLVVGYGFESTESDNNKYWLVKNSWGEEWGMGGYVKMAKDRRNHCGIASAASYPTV
Sequence of Cathepsin S (P25774 whole entry): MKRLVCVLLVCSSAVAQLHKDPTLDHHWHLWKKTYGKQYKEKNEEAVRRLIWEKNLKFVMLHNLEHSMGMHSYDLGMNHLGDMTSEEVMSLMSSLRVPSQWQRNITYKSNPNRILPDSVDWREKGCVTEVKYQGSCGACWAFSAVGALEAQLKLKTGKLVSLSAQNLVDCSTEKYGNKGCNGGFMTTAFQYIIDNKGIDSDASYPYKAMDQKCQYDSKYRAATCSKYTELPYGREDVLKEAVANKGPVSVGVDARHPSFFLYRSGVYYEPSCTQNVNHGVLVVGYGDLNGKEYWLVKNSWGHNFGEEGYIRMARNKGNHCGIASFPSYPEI

With `Cc1ccc(C[C@@H](C#N)NC(=O)[C@H](CC(C)C)NC(=O)OCc2ccccc2)cc1`, the IC50 on Cathepsin S is above 10 µM; on Cathepsin K, 0.048 µM; at Procathepsin L, 9.9 µM.
In the same order, the values of `CC(C)C[C@H](NC(=O)OCc1ccccc1)C(=O)N[C@H](C#N)COC(C)(C)C` are 0.9 µM, 0.24 µM and 2.8 µM.
For the molecule `CC(C)C[C@H](NC(=O)OCc1ccccc1)C(=O)N[C@H](C#N)COCc1ccccc1`, in data set [1], the clearance was 45 mL/min/kg. Moreover, the values for the IC50 at Cathepsin S, on Cathepsin K and on Procathepsin L were 0.969 µM, 0.009 µM and 1.7 µM, respectively. The molecule further showed a Cmax with Rattus norvegicus of 44.3 nM. Besides, the Vd in data set [2] worked out at 4.6 L/kg. Besides, the half-life in data set [3] was 2.2 h. The molecule also came in with a bioavailability in data set [4] of 26.4%.
As for `COc1ccc(C[C@@H](C#N)NC(=O)[C@H](CC(C)C)NC(=O)OCc2ccccc2)cc1`, the IC50 worked out at 0.7 µM on Cathepsin S, 0.063 µM on Cathepsin K and 1.1 µM at Procathepsin L.
With `Cc1cccc(C[C@@H](C#N)NC(=O)[C@H](CC(C)C)NC(=O)OCc2ccccc2)c1`, the results for the IC50 on Cathepsin S, at Cathepsin K and on Procathepsin L were 2.3 µM, 0.12 µM and 7.7 µM, respectively.
In the same order, the values of `CC(C)C[C@H](NC(=O)C(C)(C)Nc1ccc(Cl)cc1)C(=O)N[C@H](C#N)COCc1ccccc1` are 0.041 µM, 0.43 µM and 0.19 µM.
In turn, `CC(C)C[C@H](NC(=O)CN1CCN(c2ccncc2)CC1)C(=O)N[C@H](C#N)COCc1ccccc1` returned a clearance in data set [1] of 320 mL/min/kg. Moreover, the IC50 on Cathepsin S was 0.18 µM; on Cathepsin K, 0.009 µM; on Procathepsin L it was 0.33 µM. This molecule also gave a Cmax with Rattus norvegicus of 2.5 nM. Moreover, the Vd in data set [2] stood at 18 L/kg. Moreover, the half-life in data set [3] was 1 h. The bioavailability in data set [4] was found to be 3.5%.
Turning to `CC(C)C[C@H](NC(=O)c1cc2ccccc2[nH]1)C(=O)N[C@H](C#N)COCc1ccccc1`, the IC50 is 0.029 µM at Cathepsin S, below 0.001 µM at Cathepsin K and 0.154 µM at Procathepsin L.
For `Cc1nccn1CC(=O)N[C@@H](CC(C)C)C(=O)N[C@H](C#N)COCc1ccccc1`, the results for the IC50 on Cathepsin S and at Procathepsin L were 0.24 µM and 0.66 µM, respectively.
Consider `CC(C)C[C@H](NC(=O)c1cc2ccccc2n1C)C(=O)N[C@H](C#N)COCc1ccccc1`, for which, in data set [1], the clearance came out at 82 mL/min/kg. The IC50 was 0.047 µM on Cathepsin S, below 0.001 µM at Cathepsin K and 0.083 µM on Procathepsin L. In the data set on Rattus norvegicus, this molecule displayed a Cmax of 51.1 nM. Moreover, the Vd in data set [2] turned out to be 7.7 L/kg. Further, the half-life in data set [3] is 1.4 h. In data set [4], this molecule registered a bioavailability of 30.1%.
`Cc1nc[nH]c1CC(=O)N[C@@H](CC(C)C)C(=O)N[C@H](C#N)COCc1ccccc1`: the clearance in data set [1] is 396 mL/min/kg. Besides, the figures for the IC50 on Cathepsin S, on Cathepsin K and at Procathepsin L were 0.13 µM, 0.024 µM and 0.11 µM, respectively. The molecule further returned a Cmax in the data set on Rattus norvegicus of 11.3 nM. For the same molecule, the Vd in data set [2] is 4.3 L/kg. The half-life in data set [3] was 0.2 h. The molecule also registered a bioavailability in data set [4] of 4.6%.
In data set [1], `CC(C)C[C@H](NC(=O)C(C)(C)Oc1ccc(Cl)cc1)C(=O)N[C@H](C#N)COCc1ccccc1` showed a clearance of 141 mL/min/kg. Also, the IC50 at Cathepsin S was 0.052 µM; at Cathepsin K, below 0.001 µM; at Procathepsin L it was below 0.03 µM. Further, the Cmax with Rattus norvegicus is listed as 3.5 nM. For the same molecule, the Vd in data set [2] turned out to be 13.6 L/kg. Besides, the half-life in data set [3] is 3.1 h. In data set [4], this molecule had a bioavailability of 10.1%.
In the case of `CC(C)C[C@H](NC(=O)OCc1ccccc1)C(=O)N[C@H](C#N)Cc1ccc(C(F)(F)F)cc1`, the values for the IC50 at Cathepsin S, on Cathepsin K and on Procathepsin L were above 10 µM, 0.043 µM and 8 µM, respectively.
With `CC(C)C[C@H](NC(=O)CN1CCC(c2ccccc2)CC1)C(=O)N[C@H](C#N)COCc1ccccc1`, the IC50 was determined as 0.14 µM on Cathepsin S, 0.083 µM at Cathepsin K and 1.2 µM on Procathepsin L.
On the same counts, the results for `CC(C)C[C@H](NC(=O)OCc1ccccc1)C(=O)N[C@H](C#N)Cc1ccc(OCc2ccccc2)cc1` are above 10 µM, above 1 µM and above 10 µM.
On the same counts, the results for `CC(C)C[C@H](NC(=O)OCc1ccccc1)C(=O)N[C@H](C#N)Cc1ccc(OC(C)(C)C)cc1` are above 10 µM, 0.398 µM and 1.4 µM.
